# Measurements reported in ChEMBL document CHEMBL2029233, “Des-acyl ghrelin fragments and analogues promote survival of pancreatic β-cells and human pancreatic islets and prevent diabetes in streptozotocin-treated rats” (2012).
# Activity calls are given as the source filed them. The rule behind the calls is not given here.
# How the values were obtained:
# HIT-T15 [1] = assay: Cytoprotective activity in hamster HIT-T15 cells assessed as inhibition of IFN-gamma/TNFalpha/IL1beta-induced cell death after 24 hrs by MTT assay relative to control; assay type: functional, cell-based; settings: Mesocricetus auratus
# Summary of the method: (§1)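 HIT-T15 cells (5×10^3/well) serum-starved 24 h, then 24 h serum-free with IFN-γ 100 ng/mL, TNF-α 200 ng/mL, IL-1β 10 ng/mL plus peptide (1–100 nM). MTT 1 mg/mL ~1 h, formazan dissolved in DMSO, A570. Reported as percent of cytokine control. Mean ± SE of ≥3 experiments in quadruplicate.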
# Rattus norvegicus [2] = assay: Antidiabetic activity in neonatal Sprague-Dawley rat assessed as inhibition of STZ-induced mortality at 100 nmol/kg, sc administered on day 2 post STZ-challenge measured on day 9 (reference value: 52%); assay type: functional; parameters: scale not given: the % may be the effect or the level left
# Rattus norvegicus [3] = assay: Antidiabetic activity in neonatal Sprague-Dawley rat assessed as inhibition of STZ-induced decrease in pancreatic insulin level at 100 nmol/kg, sc administered from day 2 to day 9 post STZ-challenge measured after 70 days by RIA by relative to control; assay type: functional, organism-based
# Summary of the method: (§2)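 Neonatal rats given STZ 100 mg/kg ip in citrate buffer (pH 4.5) on day 1 of birth, then peptide 30 or 100 nmol/kg sc twice daily, days 2–8. Controls received citrate buffer. Killed at day 70. Glucose measured colorimetrically in nonfasted plasma. Plasma and pancreatic (80 mg) insulin measured by RIA. n = 11–21 per group.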
# HIT-T15 [4] = assay: Cytoprotective activity in hamster HIT-T15 cells assessed as inhibition of IFN-gamma/TNFalpha/IL1beta-induced cell death at 1 to 100 nM after 24 hrs by MTT assay relative to control; assay type: functional, cell-based; settings: Mesocricetus auratus; summary of the method: as §1
# Pancreatic islet [5] = assay: Cytoprotective activity in human pancreatic islet cells assessed as inhibition of IFN-gamma/TNFalpha/IL1beta-induced cell death at 10 to 100 nM after 72 hrs by MTT assay relative to control; assay type: functional
# Summary of the method: (§3)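 Human donor islets (>70% purity, 25/well) held 72 h in serum-free medium with peptide, alone or with IFN-γ/TNF-α/IL-1β at 5 ng/mL each. Viability by MTT (1 mg/mL ~1 h, DMSO, 570 nm). Mean ± SE of ≥3 experiments in quadruplicate.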
# Rattus norvegicus [6] = assay: Antidiabetic activity in neonatal Sprague-Dawley rat assessed as inhibition of STZ-induced decrease in plasma insulin level at 100 nmol/kg, […] post STZ-challenge measured after 70 days by RIA by relative to control; assay type: functional, organism-based
# HIT-T15 [7] = assay: Antiapoptotic activity in hamster HIT-T15 cells assessed as reduction in IFN-gamma/TNFalpha/IL1beta-induced apoptosis at 100 nM after 24 hrs by Hoechst staining relative to control; assay type: functional, cell-based; settings: Mesocricetus auratus
# Summary of the method: (§4)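 HIT-T15 cells serum-starved 24 h, then 24 h in serum-free medium with IFN-γ 100 ng/mL, TNF-α 200 ng/mL, IL-1β 10 ng/mL plus peptide. Cells pooled with floating cells, formaldehyde-fixed, ethanol-stored, stained with 10 μg/mL Hoechst 33258. Condensed/fragmented nuclei counted, 500 nuclei in duplicate, n = 3. Reported as percent apoptotic cells.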
# EPC [8] = assay: Cytoprotective activity in human EPC assessed as decrease in H2O2-induced senescence associated beta-galactosidase positive cells at 10 uM after 24 hrs; assay type: functional
# Summary of the method: (§5)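 EPCs given test peptides (1 μM or 10 μM) with or without H₂O₂ for 24 h. Cells then fixed in 2% paraformaldehyde for 3 min and stained 24 h at 37 °C with X-gal solution. SA-β-gal-positive cells counted out of 100 at 20× by three investigators.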
# EPC [9] = assay: Cytoprotective activity in human EPC assessed as decrease in H2O2-induced ROS production after 2 hrs by DCF-DA flow cytometry assay; assay type: functional
# Summary of the method: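 Human EPCs from peripheral blood mononuclear cells, cultured 21 days on collagen I in EGM-2. ROS measured by flow cytometry using DCF-DA (0.5 μM final) after 2 h of treatment. H₂O₂ 150 μM as positive control.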
# HIT-T15 [10] = assay: Cytoprotective activity in hamster HIT-T15 cells assessed as inhibition of serum starvation-induced cell death after 24 hrs by MTT assay relative to control; assay type: functional, cell-based; settings: Mesocricetus auratus
# Summary of the method: (§6)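 Viability by MTT in HIT-T15 cells seeded at 5×10^3/well, serum-starved 24 h, then 24 h more in serum-free medium with peptide (1–100 nM). MTT 1 mg/mL ~1 h, DMSO solubilization, absorbance 570 nm. Expressed as percent of serum-free control. Mean ± SE, ≥3 experiments in quadruplicate.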
# Rattus norvegicus [11] = assay: Antidiabetic activity in neonatal Sprague-Dawley rat assessed as decrease in STZ-induced plasma glucose level at 100 nmol/kg, sc administered from day 2 to day 9 post STZ-challenge measured after 70 days by colorimetry by relative to control; assay type: functional, organism-based; summary of the method: as §2
# HIT-T15 [12] = assay: Antiapoptotic activity in hamster HIT-T15 cells assessed as reduction in IFN-gamma/TNFalpha/IL1beta-induced apoptosis at 10 nM after 24 hrs by Hoechst staining relative to control; assay type: functional, cell-based; settings: Mesocricetus auratus; summary of the method: as §4
# Rattus norvegicus [13] = assay: Antidiabetic activity in neonatal Sprague-Dawley rat assessed as inhibition of STZ-induced mortality at 30 nmol/kg, sc administered on day 2 post STZ-challenge measured on day 9 (reference value: 52%); assay type: functional; parameters: scale not given: the % may be the effect or the level left
# Rattus norvegicus [14] = assay: Antidiabetic activity in neonatal Sprague-Dawley rat assessed as inhibition of STZ-induced decrease in pancreatic insulin level at 30 nmol/kg, […] measured after 70 days by RIA relative to control; assay type: functional, organism-based
# Rattus norvegicus [15] = assay: Antidiabetic activity in neonatal Sprague-Dawley rat assessed as decrease in STZ-induced plasma glucose level at 30 nmol/kg, sc administered from day 2 to day 9 post STZ-challenge measured after 70 days by colorimetry relative to control; assay type: functional, organism-based; summary of the method: as §2
# HIT-T15 [16] = assay: Cytoprotective activity in hamster HIT-T15 cells assessed as inhibition of serum starvation-induced cell death at 1 to 100 nM after 24 hrs by MTT assay relative to control; assay type: functional, cell-based; settings: Mesocricetus auratus; summary of the method: as §6
# [17] = target: Ras-related C3 botulinum toxin substrate 1 (Homo sapiens) (UniProt P63000); assay: Inhibition of Rac1 activation
# HIT-T15 [18] = assay: Antiapoptotic activity in hamster HIT-T15 cells assessed as reduction in IFN-gamma/TNFalpha/IL1beta-induced apoptosis at 1 nM after 24 hrs by Hoechst staining relative to control; assay type: functional, cell-based; settings: Mesocricetus auratus; summary of the method: as §4
# Rattus norvegicus [19] = assay: Antidiabetic activity in neonatal Sprague-Dawley rat assessed as inhibition of STZ-induced decrease in plasma insulin level at 30 nmol/kg, sc administered from day 2 to day 9 post STZ-challenge measured after 70 days by RIA relative to control; assay type: functional, organism-based; summary of the method: as §2
# Pancreatic islet [20] = assay: Cytoprotective activity in human pancreatic islet cells assessed as inhibition of serum starvation-induced cell death at 10 to 100 nM after 72 hrs by MTT assay relative to control; assay type: functional; summary of the method: as §3
# Pancreatic islet [21] = assay: Cytoprotective activity in human pancreatic islet cells assessed as inhibition of IFN-gamma/TNFalpha/IL1beta-induced cell death at 100 nM after 72 hrs by MTT assay relative to control; assay type: functional; summary of the method: as §3
# Pancreatic islet [22] = assay: Cytoprotective activity in human pancreatic islet cells assessed as inhibition of IFN-gamma/TNFalpha/IL1beta-induced cell death at 100 nM after 24 hrs by MTT assay relative to control; assay type: functional
# Summary of the method: (§7)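 Human donor islets (purity >70%, 25/well) serum-starved 24 h, then 24 h serum-free with peptide (1–100 nM), alone or with IFN-γ 100 ng/mL, TNF-α 200 ng/mL, IL-1β 10 ng/mL. MTT 1 mg/mL ~1 h, DMSO, A570. Percent of serum-free or cytokine control. ≥3 experiments in quadruplicate.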
# Pancreatic islet [23] = assay: Cytoprotective activity in human pancreatic islet cells assessed as inhibition of serum starvation-induced cell death at 100 nM after 24 hrs by MTT assay relative to control; assay type: functional; summary of the method: as §7
# Pancreatic islet [24] = assay: Cytoprotective activity in human pancreatic islet cells assessed as inhibition of IFN-gamma/TNFalpha/IL1beta-induced cell death at 1 nM after 24 hrs by MTT assay relative to control; assay type: functional; summary of the method: as §7
# Pancreatic islet [25] = assay: Cytoprotective activity in human pancreatic islet cells assessed as inhibition of serum starvation-induced cell death at 10 nM after 24 hrs by MTT assay relative to control; assay type: functional; summary of the method: as §7
# EPC [26] = assay: Cytoprotective activity in human EPC assessed as decrease in H2O2-induced senescence associated beta-galactosidase positive cells at 1 uM after 24 hrs; assay type: functional; summary of the method: as §5
# Pancreatic islet [27] = assay: Cytoprotective activity in human pancreatic islet cells assessed as inhibition of IFN-gamma/TNFalpha/IL1beta-induced cell death at 10 nM after 24 hrs by MTT assay relative to control; assay type: functional; summary of the method: as §7
# Pancreatic islet [28] = assay: Cytoprotective activity in human pancreatic islet cells assessed as inhibition of serum starvation-induced cell death at 1 nM after 24 hrs by MTT assay relative to control; assay type: functional; summary of the method: as §7
# HIT-T15 [29] = assay: Cytoprotective activity in hamster HIT-T15 cells assessed as inhibition of IFN-gamma/TNFalpha/IL1beta-induced cell death at 10 to 100 nM after 24 hrs by MTT assay relative to control; assay type: functional, cell-based; settings: Mesocricetus auratus; summary of the method: as §1
Compound,Activity (HIT-T15 [1]),Activity (HIT-T15 [4]),Activity (Pancreatic islet [5]),Activity (HIT-T15 [7]),Activity (EPC [9]),Activity (HIT-T15 [10]),Activity (HIT-T15 [12]),Activity (Rattus norvegicus [13]) [%],Activity (Rattus norvegicus [14]),Activity (Rattus norvegicus [15]),Activity (HIT-T15 [16]),Activity (HIT-T15 [18]),Activity (Rattus norvegicus [19]),Activity (Pancreatic islet [20]),Activity (Pancreatic islet [22]),Activity (Pancreatic islet [23]),further results
CC(C)[C@H](NC(=O)[C@H](CCCNC(=N)N)NC(=O)[C@H](CCC(N)=O)NC(=O)[C@H](Cc1cnc[nH]1)NC(=O)[C@H](CCC(=O)O)NC(=O)[C@@H]1CCCN1C(=O)[C@@H](N)CO)C(=O)N[C@@H](CCC(N)=O)C(N)=O,Dose-dependent effect,Active,Active,Active,Active,Dose-dependent effect,Active,71,Active,Active,Active,Active,Active,Active,–,–,Activity (Rattus norvegicus [2]): 89%; Activity (Rattus norvegicus [3]): Active; Activity (Rattus norvegicus [6]): Active; Activity (EPC [8]): Active; Activity (Rattus norvegicus [11]): Active; inhibition [17]: Active
H-QQVRQHEPSLFSSG-OH,–,inactive,–,inactive,–,–,inactive,–,–,–,–,inactive,–,–,inactive,inactive,Activity (Pancreatic islet [21]): inactive
CC(C)C[C@H](NC(=O)[C@H](CCCCN)NC(=O)[C@H](C)NC(=O)[C@@H]1CCCN1C(=O)[C@@H]1CCCN1C(=O)[C@H](CCCCN)NC(=O)[C@H](CCCCN)NC(=O)[C@H](CO)NC(=O)[C@H](CCC(=O)O)NC(=O)[C@H](CCCCN)NC(=O)[C@H](CCCNC(=N)N)NC(=O)[C@H](CCC(N)=O)NC(=O)[C@H](CCC(N)=O)NC(=O)[C@@H](NC(=O)[C@H](CCCNC(=N)N)NC(=O)[C@H](CCC(N)=O)NC(=O)[C@H](Cc1cnc[nH]1)NC(=O)[C@H](CCC(=O)O)NC(=O)[C@@H]1CCCN1C(=O)[C@H](CO)NC(=O)[C@H](CC(C)C)NC(=O)[C@H](Cc1ccccc1)NC(=O)[C@H](CO)NC(=O)[C@H](CO)NC(=O)CN)C(C)C)C(=O)N[C@@H](CCC(N)=O)C(=O)N1CCC[C@H]1C(=O)N[C@@H](CCCNC(=N)N)C(=O)O,Dose-dependent effect,Active,Active,Active,Active,Dose-dependent effect,Active,72,Active,Active,Active,Active,Active,Active,Active,Active,Activity (Pancreatic islet [24]): Active; Activity (Pancreatic islet [25]): Active; Activity (EPC [26]): Active; Activity (Pancreatic islet [27]): Active; Activity (Pancreatic islet [28]): inactive
H-EHQRV-NH2,–,–,–,Active,–,–,inactive,–,–,–,–,inactive,–,–,–,–,Activity (HIT-T15 [29]): Active
